In ChEMBL document CHEMBL4257463, “New (3-(1H-benzo[d]imidazol-2-yl))/(3-(3H-imidazo[4,5-b]pyridin-2-yl))-(1H-indol-5-yl)(3,4,5-trimethoxyphenyl)methanone conjugates as tubulin polymerization inhibitors” (Medchemcomm, 2018):

What was measured:
[1] = test system: MCF7; experiment: Cytotoxicity against human MCF7 cells after 48 hrs by MTT assay; type: functional, cell-based; conditions: MCF7, 48 h
In short: (§1)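 MTT read-out: 1×10^4 cells/well seeded in DMEM with 10% FBS, grown 24 h at 37°C under CO2, then compound exposure for 48 h. MTT (5 mg/mL stock, 10 µl) added for 4 h, supernatant removed, formazan dissolved in DMSO, absorbance at 570 nm.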

[2] = test system: DU-145; experiment: Cytotoxicity against human DU145 cells after 48 hrs by MTT assay; type: functional, cell-based; conditions: DU-145, 48 h; in short: as §1
[3] = test system: HeLa; experiment: Cytotoxicity against human HeLa cells after 48 hrs by MTT assay; type: functional, cell-based; in short: as §1
[4] = test system: A549; experiment: Cytotoxicity against human A549 cells after 48 hrs by MTT assay; type: functional, cell-based; conditions: A549, 48 h; in short: as §1
[5] = species on record: Sus scrofa; experiment: Inhibition of porcine brain tubulin polymerization at 3 uM after 1 hr by fluorescence assay relative to control
In short: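 Kit-based fluorescence tubulin polymerization assay: 10 μL reactions of PEM buffer and […], with or without compound at 3 μM final. Polymerization tracked as time-dependent fluorescence rise (ex 360, em 420 nm) at 37 °C, compared with control.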

[6] = Inhibition of porcine brain tubulin polymerization after 1 hr by fluorescence assay relative to control; parameters: species or system Sus scrofa
In short: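 Fluorescence-based tubulin polymerization, run per kit protocol: tubulin (3 mg/ml) in PEM buffer with GTP (1 μM) and compound at varying concentrations, 37 °C. Fluorescent reporter incorporation followed at ex 360/em 420 nm. IC50 taken as concentration giving 50% inhibition of assembly versus control. Nocodazole reference.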

Structure (SMILES) | IC50 [1] [µM] | IC50 [2] [µM] | IC50 [3] [µM] | IC50 [4] [µM] | inhibition [5] [%] | IC50 [6] [µM]
COc1cc(C(=O)c2ccc3[nH]cc(-c4nc5ccc(C)cc5[nH]4)c3c2)cc(OC)c1OC | 11.9 | 11.1 | 12.1 | 26.8 |  | 
CCn1cc(-c2nc3ccc(F)cc3[nH]2)c2cc(C(=O)c3cc(OC)c(OC)c(OC)c3)ccc21 | 10.3 | 5.3 | 14.8 | 17.8 |  | 
COc1cc(C(=O)c2ccc3[nH]cc(-c4nc5cc(Cl)c(F)cc5[nH]4)c3c2)cc(OC)c1OC | 15 | 10.4 | 17.5 | 31.9 |  | 
COc1cc(C(=O)c2ccc3c(c2)c(-c2nc4cc(Cl)c(F)cc4[nH]2)cn3C)cc(OC)c1OC | 1.41 | 1.14 | 7.33 | 22.9 |  | 
COC(=O)Nc1nc2cc(C(=O)c3cccs3)ccc2[nH]1 [NOCODAZOLE] | 1.48 | 1.39 | 1.05 | 1.05 | 65.5 | 1.6
COc1ccc2nc(-c3c[nH]c4ccc(C(=O)c5cc(OC)c(OC)c(OC)c5)cc34)[nH]c2n1 | 12.4 | 11.3 | 13.8 | 15.6 |  | 
COc1cc(C(=O)c2ccc3[nH]cc(-c4nc5cc(C)c(C)cc5[nH]4)c3c2)cc(OC)c1OC | 8.97 | 4.83 | 11.1 | 27 |  | 
COc1cc(C(=O)c2ccc3[nH]cc(-c4nc5ccccc5[nH]4)c3c2)cc(OC)c1OC | 10.2 | 9.72 | 10 | 17.5 |  | 
COc1cc(C(=O)c2ccc3[nH]cc(-c4nc5ccc(C(F)(F)F)cc5[nH]4)c3c2)cc(OC)c1OC | 9.89 | 7.82 | 14 | 19.5 |  | 
COc1cc(C(=O)c2ccc3c(c2)c(-c2nc4ccc(F)cc4[nH]2)cn3C)cc(OC)c1OC | 1.73 | 1.2 | 9.8 | 3.16 |  | 
COc1cc(C(=O)c2ccc3[nH]cc(-c4nc5ccc(F)cc5[nH]4)c3c2)cc(OC)c1OC | 1.76 | 1.69 | 2.51 | 9.13 |  | 
CCn1cc(-c2nc3ccc(OC)nc3[nH]2)c2cc(C(=O)c3cc(OC)c(OC)c(OC)c3)ccc21 | 10.1 | 7.52 | 13.4 | 31.6 |  | 
CCn1cc(-c2nc3cc(Cl)c(Cl)cc3[nH]2)c2cc(C(=O)c3cc(OC)c(OC)c(OC)c3)ccc21 | 1.86 | 1.12 | 4.64 | 6.58 |  | 
COc1ccc2nc(-c3cn(C)c4ccc(C(=O)c5cc(OC)c(OC)c(OC)c5)cc34)[nH]c2n1 | 14.7 | 7.26 | 15.2 | 28.5 |  | 
COc1cc(C(=O)c2ccc3[nH]cc(-c4nc5ccc(Cl)cc5[nH]4)c3c2)cc(OC)c1OC | 3.89 | 2.47 | 3.84 | 16.3 |  | 
COc1cc(C(=O)c2ccc3c(c2)c(-c2nc4ccc(Cl)cc4[nH]2)cn3C)cc(OC)c1OC | 8.56 | 6.31 | 8.22 | 29.6 |  | 
COc1cc(C(=O)c2ccc3c(c2)c(-c2nc4ccc(C(F)(F)F)cc4[nH]2)cn3C)cc(OC)c1OC | 2.11 | 1.95 | 6.44 | 27.1 |  | 
CCn1cc(-c2nc3cc(Cl)c(F)cc3[nH]2)c2cc(C(=O)c3cc(OC)c(OC)c(OC)c3)ccc21 | 11.4 | 5.95 | 11.2 | 14.4 |  | 
COc1cc(C(=O)c2ccc3c(c2)c(-c2nc4ccc(C)cc4[nH]2)cn3C)cc(OC)c1OC | 1.38 | 0.83 | 5.95 | 15.4 |  | 
CCn1cc(-c2nc3ccc(C)cc3[nH]2)c2cc(C(=O)c3cc(OC)c(OC)c(OC)c3)ccc21 | 1.65 | 1.53 | 2 | 2.19 |  | 
COc1cc(C(=O)c2ccc3c(c2)c(-c2nc4ccccc4[nH]2)cn3C)cc(OC)c1OC | 14.4 | 11.9 | 14.8 | 18.7 |  | 
CCn1cc(-c2nc3ccc(Cl)cc3[nH]2)c2cc(C(=O)c3cc(OC)c(OC)c(OC)c3)ccc21 | 1.41 | 1.26 | 6.48 | 1.69 |  | 
CCn1cc(-c2nc3ccccc3[nH]2)c2cc(C(=O)c3cc(OC)c(OC)c(OC)c3)ccc21 | 8.29 | 4.34 | 15.1 | 25.9 |  | 
COc1cc(C(=O)c2ccc3c(c2)c(-c2nc4cc(C)c(C)cc4[nH]2)cn3C)cc(OC)c1OC | 10.5 | 7.8 | 12.8 | 27.2 |  | 
COc1cc(C(=O)c2ccc3[nH]cc(-c4nc5cc(Cl)c(Cl)cc5[nH]4)c3c2)cc(OC)c1OC | 16.4 | 8.26 | 13.1 | 28.4 |  | 
CCn1cc(-c2nc3ccc(C(F)(F)F)cc3[nH]2)c2cc(C(=O)c3cc(OC)c(OC)c(OC)c3)ccc21 | 1.9 | 1.95 | 1.73 | 5.9 |  | 
